ABCB1 block – human ABCB1 inhibition, ABCG2 as counter-screen; hit rate 0.067% among 190,000; P08183; CCRF-Adr cells, JC-1 efflux, flow cytometry; inhibition, % at 6.6 µM; in the data active = inhibition above about 40%;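 also: higher value means more JC-1 retained so stronger ABCB1 efflux block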
L major viab – inhibitors of Leishmania major promastigote growth; Leishmania major promastigotes, resazurin fluorescence viability; inhibition, % at 10 µM; hit rate 9% among 200,000; AID 1063;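 also: promastigotes grown with compound for 44 hours at 28 °C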
Avidin fluor – avidin bead compound fluorescence profile; fluorescence (KMESF) at 10 µM; Avidin beads, compound fluorescence 488/530 nm, flow cytometry; active compounds read high; hit rate 0.38% among 220,000; in the data active = fluorescence above about 47
PKD1 kinase inh – blocks activity of human protein kinase D1; PKD1 kinase fluorescence polarization assay; Q15139; inhibition, % (concentration not given with the values); hit rate 0.056% among 200,000
ABCG2 inh – human ABCG2 inhibition, ABCB1 as counter-screen; hit rate 0.1% among 190,000; IgMXP3 cells, JC-1 efflux, flow cytometry; inhibition, % at 6.6 µM; Q9UNQ0;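 active = inhibition above 80%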
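Test system: ABCG2 IgMXP3 and barcoded ABCB1 CCRF-Adr cell mix; Schedule: cells with compound and JC-1, 10 min at 25 °C, rotating, no wash; Technique: flow cytometry of retained JC-1 fluorescence; Measure: % inhibition of efflux relative to nicardipine and DMSO; Controls: nicardipine high and DMSO low controls.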
GSH fluor – GSH bead compound fluorescence profile; GSH beads flow cytometry, compound fluorescence 488/530 nm; active compounds read high; fluorescence (KMESF) at 10 µM; hit rate 0.25% among 190,000; AID 1776; in the data active = fluorescence above about 89;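 also: glutathione beads carrying GST-tagged Bcl family fusion proteins plus one bare bead set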
Numbers stand for hits. The full list was thinned out, with hits kept by preference. Rule as the data show it, unless noted: active = inhibition above about 50%; inactive = the rest.

Results for OC(CN1CCOCC1)c1ccc(F)cc1 (centres undefined) ?
ABCB1 block: inactive; L major viab: inactive; Avidin fluor: inactive; PKD1 kinase inh: inactive; ABCG2 inh: inactive; GSH fluor: inactive

How did O=C(NCc1ccccn1)c1cccc(NS(=O)(=O)c2cccc(F)c2)c1 do in these assays?
ABCB1 block: inactive; L major viab: inactive; Avidin fluor: inactive; PKD1 kinase inh: inactive; ABCG2 inh: inactive; GSH fluor: inactive

What do the screens show for `Cc1ccccc1N=C1NN=C(c2ccccc2F)CS1`?
ABCB1 block: inactive; L major viab: inactive; Avidin fluor: inactive; PKD1 kinase inh: inactive; ABCG2 inh: inactive; GSH fluor: inactive

Results for COC(=O)c1nnn(CC(=O)NC(=O)Nc2ccccc2)c1C(=O)OC ?
ABCB1 block: inactive; L major viab: inactive; Avidin fluor: inactive; PKD1 kinase inh: inactive; ABCG2 inh: inactive; GSH fluor: inactive

Results for COCCn1nnnc1C(C(C)C)N(Cc1cccnc1)Cc1ccccc1Cl (centres undefined) ?
ABCB1 block: inactive; L major viab: 66; Avidin fluor: inactive; PKD1 kinase inh: inactive; ABCG2 inh: inactive; GSH fluor: inactive
